pIC50: −log10 of the molar value.
Columns and labels:
Plasmodium falciparum [1] = assay: Inhibitory activity against chloroquine-resistant Plasmodium falciparum FcB1R; assay type: functional, organism-based; conditions: Plasmodium falciparum
[2] = Cytotoxicity upon MPMs (mouse peritoneal macrophages) at 6.3 uM
Method in brief: (§1)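 Mouse peritoneal macrophages harvested 48 h after potato-starch stimulation and seeded at 30000 cells/well. After 24 h, washed and exposed to 2-fold drug dilutions in RPMI + 5% FCS (final DMSO below 0.5%) at 37 °C, 5% CO₂, for 7 days. Toxicity scored microscopically as toxic or not versus untreated controls.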

[3] = Cytotoxicity upon MRC-5 cells (diploid embryonic lung cell line) at 12.5 uM; assay type: cell-based, MRC5; conditions: human
Method in brief: (§2)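 MRC-5 human diploid embryonic lung cells seeded at 5000/well, washed after 24 h, then given 2-fold drug dilutions in RPMI + 5% FCS (final DMSO below 0.5%). Incubated at 37 °C, 5% CO₂, for 7 days. MTT read-out at 540 nm, scored as percent absorbance reduction versus untreated controls.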

Mus musculus [4] = assay: Antimalarial activity on Plasmodium berghei in mice (Mus musculus) dosed at 40 mg/kg at day 7; assay type: functional
Method in brief: (§3)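 Female Swiss CD-1 mice (4 weeks, 20-25 g), three per group, infected ip with about 10⁷ P. berghei ANKA 65 parasitized erythrocytes from an infected donor. Dosed orally at 40 mg/kg in 100% DMSO at infection, then ip for the following 4 days. Parasitaemia reduction and mean survival time compared with three DMSO-dosed infected controls.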

[5] = Cytotoxicity upon MRC-5 cells (diploid embryonic lung cell line) at 3.1 uM; assay type: cell-based, MRC5; conditions: human; method in brief: as §2
Plasmodium falciparum [6] = assay: Inhibitory activity against chloroquine-resistant Plasmodium falciparum K1; assay type: functional, organism-based
[7] = Cytotoxicity upon MRC-5 cells (diploid embryonic lung cell line) at 6.3 uM; assay type: cell-based, MRC5; conditions: human; method in brief: as §2
[8] = Cytotoxicity upon MPMs (mouse peritoneal macrophages) at 12.5 uM conc.; Toxic; method in brief: as §1
[9] = Cytotoxicity upon MRC-5 cells (diploid embryonic lung cell line) at 25 uM conc.; assay type: cell-based, MRC5; conditions: human; method in brief: as §2
[10] = Cytotoxicity upon MRC-5 cells (diploid embryonic lung cell line) at 8 uM; assay type: cell-based, MRC5; conditions: human; method in brief: as §2
[11] = Cytotoxicity upon MRC-5 cells (diploid embryonic lung cell line) at 1.6 uM conc.; assay type: cell-based, MRC5; conditions: human; method in brief: as §2
[12] = Cytotoxicity upon MPMs (mouse peritoneal macrophages) at 3.1 uM conc.;NT=No Toxicity; method in brief: as §1
Plasmodium falciparum [13] = assay: Inhibitory activity against chloroquine-sensitive Plasmodium falciparum THAI
Mus musculus [14] = assay: Change in the mean survival time of the treated mice infected with Plasmodium berghei, dosed at 40 mg/kg; assay type: functional
Method in brief: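 P. berghei ANKA 65 in 4-week-old female Swiss CD-1 mice (20-25 g), infected ip with about 10⁷ parasitized erythrocytes; 40 mg/kg given orally at infection (formulated in 100% DMSO), then ip over the following 4 days; three mice per group; mean survival time of treated mice compared with three infected DMSO-dosed controls.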

[15] = Cytotoxicity upon MRC-5 cells (diploid embryonic lung cell line) at 1 uM; assay type: cell-based, MRC5; conditions: human; method in brief: as §2
[16] = Cytotoxicity upon MRC-5 cells (diploid embryonic lung cell line) at 32 uM; assay type: cell-based, MRC5; conditions: human; method in brief: as §2
[17] = Cytotoxicity upon MRC-5 cells (diploid embryonic lung cell line) at 1 uM concentration; assay type: cell-based, MRC5; conditions: human; method in brief: as §2
[18] = Cytotoxicity upon MPMs (mouse peritoneal macrophages) at 3.1 uM concentration; No toxicity; method in brief: as §1
[19] = Cytotoxicity upon MRC-5 cells (diploid embryonic lung cell line) at 8 uM concentration; assay type: cell-based, MRC5; conditions: human; method in brief: as §2
[20] = Cytotoxicity upon MRC-5 cells (diploid embryonic lung cell line) at 6.3 uM concentration; assay type: cell-based, MRC5; conditions: human; method in brief: as §2
[21] = Cytotoxicity upon MRC-5 cells (diploid embryonic lung cell line) at 32 uM concentration; assay type: cell-based, MRC5; conditions: human; method in brief: as §2
[22] = Cytotoxicity upon MRC-5 cells (diploid embryonic lung cell line) at 1.6 uM concentration; assay type: cell-based, MRC5; conditions: human; method in brief: as §2
[23] = Cytotoxicity upon MRC-5 cells (diploid embryonic lung cell line) at 3.1 uM concentration; assay type: cell-based, MRC5; conditions: human; method in brief: as §2
[24] = Cytotoxicity upon MRC-5 cells (diploid embryonic lung cell line) at 12.5 uM concentration; assay type: cell-based, MRC5; conditions: human; method in brief: as §2
[25] = Cytotoxicity upon MPMs (mouse peritoneal macrophages) at 6.3 uM concentration; No toxicity; method in brief: as §1
[26] = Cytotoxicity upon MRC-5 cells (diploid embryonic lung cell line) at 25 uM concentration; assay type: cell-based, MRC5; conditions: human; method in brief: as §2
[27] = Cytotoxicity upon MPMs (mouse peritoneal macrophages) at 8 uM concentration; No toxicity; method in brief: as §1
[28] = Cytotoxicity upon MPMs (mouse peritoneal macrophages) at 12.5 uM concentration; No toxicity; method in brief: as §1
[29] = Cytotoxicity upon MPMs (mouse peritoneal macrophages) at 32 uM concentration; No toxicity; method in brief: as §1
[30] = Cytotoxicity upon MPMs (mouse peritoneal macrophages) at 2 uM concentration; No toxicity; method in brief: as §1
[31] = Cytotoxicity upon MPMs (mouse peritoneal macrophages) at 2 uM concentration; NT=No toxicity; method in brief: as §1
[32] = Cytotoxicity upon MPMs (mouse peritoneal macrophages) at 12.5 uM concentration; Toxic Compound; method in brief: as §1
[33] = Cytotoxicity upon MPMs (mouse peritoneal macrophages) at 6.3 uM concentration; Toxic Compound; method in brief: as §1
[34] = Cytotoxicity upon MPMs (mouse peritoneal macrophages) at 3.1 uM concentration; NT= No toxicity.; method in brief: as §1
[35] = Cytotoxicity upon MPMs (mouse peritoneal macrophages) at 32 uM concentration; Toxic Compound.; method in brief: as §1
[36] = Cytotoxicity upon MPMs (mouse peritoneal macrophages) at 8 uM conc.;NT=No Toxicity; method in brief: as §1
[37] = Cytotoxicity upon MPMs (mouse peritoneal macrophages) at 32 uM; method in brief: as §1
[38] = Cytotoxicity upon MPMs (mouse peritoneal macrophages) at 2 uM; method in brief: as §1
[39] = Cytotoxicity upon MPMs (mouse peritoneal macrophages) at 6.3 uM conc.; Toxic; method in brief: as §1
Mus musculus [40] = assay: Antimalarial activity on Plasmodium berghei in mice (Mus musculus) dosed at 40 mg/kg at day 4; assay type: functional; method in brief: as §3
[41] = Cytotoxicity upon MPMs (mouse peritoneal macrophages) at 12.5 uM conc.;NT=No Toxicity; method in brief: as §1

Compound	pIC50 (Plasmodium falciparum [1])	pIC50 (Plasmodium falciparum [6])	cytotoxicity at 6.3 µM [7] [%]	Cytotoxicity [8]	cytotoxicity at 25 µM [9] [%]	cytotoxicity at 8 µM [10] [%]	cytotoxicity at 1.6 µM [11] [%]	pIC50 (Plasmodium falciparum [13])	cytotoxicity at 1 µM [15] [%]	cytotoxicity at 32 µM [16] [%]	NT [36]	Cytotoxicity [37]	NT [38]	further results
O=C(CN1CCCCC1)Nc1cc(CO)cc(Nc2ccnc3cc(Cl)ccc23)c1	7.35	6.82	0	Toxic	98	0	0	7.05	0	99	–	–	–	NT [2]: Cytotoxicity upon MPMs at 6.3 uM; cytotoxicity at 12.5 µM [3]: 0%; Reduction in parasitemia (Mus musculus [4]): 60%; cytotoxicity at 3.1 µM [5]: 0%; NT [12]: Cytotoxicity upon MPMs at 6.3 uM; Excess MST (Mus musculus [14]): 110%
CCN(CC)CCCC(C)Nc1ccnc2cc(Cl)ccc12 (centres undefined) [CHLOROQUINE]	–	–	–	–	–	–	–	–	–	–	–	–	–	cytotoxicity at 1 µM [17]: 0%; NA [18]: Not Active; cytotoxicity at 8 µM [19]: 0%; cytotoxicity at 6.3 µM [20]: 0%; cytotoxicity at 32 µM [21]: 0%; cytotoxicity at 1.6 µM [22]: 0%; cytotoxicity at 3.1 µM [23]: 0%; cytotoxicity at 12.5 µM [24]: 0%; NA [25]: Not Active; cytotoxicity at 25 µM [26]: 0%; NA [27]: Not Active; NA [28]: Not Active; NA [29]: Not Active; NA [30]: Not Active
CCN(CC)Cc1cc(Nc2ccnc3cc(Cl)ccc23)ccc1O.Cl	8.13	7.84	–	–	–	–	–	8.14	–	–	–	–	–	NT [31]: No toxicity; cytotoxicity at 1 µM [17]: 0%; Cytotoxicity [32]: Toxic; cytotoxicity at 8 µM [19]: 0%; cytotoxicity at 6.3 µM [20]: 0%; cytotoxicity at 32 µM [21]: 91%; cytotoxicity at 3.1 µM [23]: 0%; cytotoxicity at 12.5 µM [24]: 0%; cytotoxicity at 25 µM [26]: 91%; Cytotoxicity [33]: Toxic; NT [34]: No toxicity; Cytotoxicity [35]: Toxic
CN(C)CCNCc1cc(NC(=O)CN2CCCCC2)cc(Nc2ccnc3cc(Cl)ccc23)c1	7.81	–	–	–	–	15	–	–	0	100	Cytotoxicity upon MPMs at 2 uM	Cytotoxicity upon MPMs at 32 uM	Cytotoxicity upon MPMs at 2 uM	–
N#Cc1ccc(CN2CCN(Cc3cc(NC(=O)CN4CCCCC4)cc(Nc4ccnc5cc(Cl)ccc45)c3)CC2)cc1	7.88	–	–	–	–	100	–	–	0	100	Cytotoxicity upon MPMs at 2 uM	Cytotoxicity upon MPMs at 32 uM	Cytotoxicity upon MPMs at 2 uM	–
O=C(CN1CCCCC1)Nc1cc(COC(=O)c2ccnc3ccccc23)cc(Nc2ccnc3cc(Cl)ccc23)c1	7.59	–	100	Toxic	100	–	62	–	–	–	–	–	Cytotoxicity upon MPMs at 2 uM	Cytotoxicity [39]: Toxic
O=Cc1cc(NC(=O)CN2CCCCC2)cc(Nc2ccnc3cc(Cl)ccc23)c1	6.55	–	–	–	–	0	–	–	0	0	Cytotoxicity upon MPMs at 2 uM	–	Cytotoxicity upon MPMs at 2 uM	–
O=C(CN1CCCCC1)Nc1cc(CN2CCOCC2)cc(Nc2ccnc3cc(Cl)ccc23)c1	8.02	7.91	–	–	–	0	–	7.89	0	100	Cytotoxicity upon MPMs at 2 uM	Cytotoxicity upon MPMs at 32 uM	Cytotoxicity upon MPMs at 2 uM	Reduction in parasitemia (Mus musculus [40]): 100%
O=C(CN1CCCCC1)Nc1cc(COC(=O)CCCCN2CCCCC2)cc(Nc2ccnc3cc(Cl)ccc23)c1	7.81	7.72	90	–	92	–	0	7.76	–	–	–	–	Cytotoxicity upon MPMs at 2 uM	NT [2]: Cytotoxicity upon MPMs at 2 uM; Reduction in parasitemia (Mus musculus [40]): 99.99%; NT [41]: Cytotoxicity upon MPMs at 2 uM; Excess MST (Mus musculus [14]): 0%
O=C(CN1CCCCC1)Nc1cc(COC(=O)CCCCCCCN2CCCCC2)cc(Nc2ccnc3cc(Cl)ccc23)c1	6.78	–	84	Toxic	83	–	0	–	–	–	–	–	Cytotoxicity upon MPMs at 2 uM	Cytotoxicity [39]: Toxic
O=C(CN1CCCCC1)Nc1cc(COC(=O)CCCCN2CCOCC2)cc(Nc2ccnc3cc(Cl)ccc23)c1	7.85	7.65	0	–	0	–	0	7.82	–	–	–	–	Cytotoxicity upon MPMs at 2 uM	NT [2]: Cytotoxicity upon MPMs at 2 uM; Reduction in parasitemia (Mus musculus [40]): 97.9%; NT [41]: Cytotoxicity upon MPMs at 2 uM; Excess MST (Mus musculus [14]): 100%
CC1CCN(CC(=O)Nc2cc(CO)cc(Nc3ccnc4cc(Cl)ccc34)c2)CC1	7.11	–	0	Toxic	–	–	–	–	–	–	–	–	–	cytotoxicity at 12.5 µM [3]: 100%; cytotoxicity at 3.1 µM [5]: 0%; Cytotoxicity [39]: Toxic
CN(C)CCCNCc1cc(NC(=O)CN2CCCCC2)cc(Nc2ccnc3cc(Cl)ccc23)c1	6.87	–	–	–	–	0	–	–	0	78	Cytotoxicity upon MPMs at 2 uM	Cytotoxicity upon MPMs at 32 uM	Cytotoxicity upon MPMs at 2 uM	–

— ChEMBL document CHEMBL1134569, “Synthesis and in vitro and in vivo antimalarial activity of new 4-anilinoquinolines” (J Med Chem, 2001)
